Source: ChEMBL document CHEMBL3739255, “Novel Series of Dihydropyridinone P2X7 Receptor Antagonists” (J Med Chem, 2015)

Experiments:
[1] = biological target: Vasopressin V1a receptor (Homo sapiens) (UniProt P37288); experiment: Inhibition of human vasopressin V1a receptor at 10 uM by radioligand binding assay
In short: (§1)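 Outsourced broad receptor-screening panel of 78 targets, each tested at a single 10 uM concentration; read-out is percent inhibition. Detailed conditions are given only in the Supporting Information.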

[2] = biological target: Adenosine receptor A2a (Homo sapiens) (UniProt P29274); experiment: Inhibition of human adenosine A2A receptor at 10 uM by radioligand binding assay; in short: as §1
Adenosine receptor A2a (Homo sapiens), sequence (P29274 whole entry): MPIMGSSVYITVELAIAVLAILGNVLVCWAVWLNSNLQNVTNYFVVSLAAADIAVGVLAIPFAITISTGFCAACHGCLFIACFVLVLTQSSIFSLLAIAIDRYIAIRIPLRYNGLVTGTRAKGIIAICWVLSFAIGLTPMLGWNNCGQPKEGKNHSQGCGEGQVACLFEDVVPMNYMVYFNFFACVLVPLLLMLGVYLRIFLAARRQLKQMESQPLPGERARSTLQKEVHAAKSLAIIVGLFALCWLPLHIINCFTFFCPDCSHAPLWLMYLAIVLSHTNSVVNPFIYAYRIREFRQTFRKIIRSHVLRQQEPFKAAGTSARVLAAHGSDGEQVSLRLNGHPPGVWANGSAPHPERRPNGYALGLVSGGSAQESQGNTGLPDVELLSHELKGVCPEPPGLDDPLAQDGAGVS

[3] = biological target: 5-hydroxytryptamine receptor 1B (Homo sapiens) (UniProt P28222); experiment: Inhibition of human 5-HT1B receptor at 10 uM by radioligand binding assay
5-hydroxytryptamine receptor 1B (Homo sapiens), sequence (P28222 whole entry): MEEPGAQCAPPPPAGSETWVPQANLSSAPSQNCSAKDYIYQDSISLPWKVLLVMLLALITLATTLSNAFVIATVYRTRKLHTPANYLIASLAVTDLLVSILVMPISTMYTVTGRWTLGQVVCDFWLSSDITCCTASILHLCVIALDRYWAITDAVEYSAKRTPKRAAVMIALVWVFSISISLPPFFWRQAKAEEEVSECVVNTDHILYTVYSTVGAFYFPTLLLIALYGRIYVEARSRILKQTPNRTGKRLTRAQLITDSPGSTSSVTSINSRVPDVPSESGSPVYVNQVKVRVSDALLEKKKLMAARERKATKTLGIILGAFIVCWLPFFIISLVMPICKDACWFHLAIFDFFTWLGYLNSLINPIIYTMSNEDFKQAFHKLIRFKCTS
In short: (§2)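 Commercial receptor scan across a 78-target panel, with percent inhibition measured at a test concentration of 10 uM.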

[4] = biological target: Glutamate NMDA receptor (Rattus norvegicus) (UniProt P35439+Q00959+Q00960+Q00961+Q62645+Q8VHN2+Q9R1M7); experiment: Inhibition of rat NMDA receptor PCP binding site at 10 uM; format: protein-complex assay; in short: as §1
[5] = biological target: Prostacyclin receptor (Homo sapiens) (UniProt P43119); experiment: Inhibition of human PGI2 receptor at 10 uM by radioligand binding assay; in short: as §1
[6] = biological target: Glucocorticoid receptor (Homo sapiens) (UniProt P04150); experiment: Inhibition of human glucocorticoid receptor at 10 uM by radioligand binding assay; in short: as §1
[7] = Half life in rat at 0.5 mg/kg, iv administered as single dose; format: ADME, organism-based; settings: in vivo
In short: (§3)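 Single-dose rat PK: iv at 0.5 mg/kg and po at 2 mg/kg. n ≥ 2 animals per time point. Oral AUC normalized to dose; clearance, Vdss and half-life taken from the iv arm.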

[8] = biological target: Beta-1 adrenergic receptor (Homo sapiens) (UniProt P08588); experiment: Inhibition of human beta1-adrenoceptor at 10 uM by radioligand binding assay; in short: as §1
Beta-1 adrenergic receptor (Homo sapiens), sequence (P08588 whole entry, looked up): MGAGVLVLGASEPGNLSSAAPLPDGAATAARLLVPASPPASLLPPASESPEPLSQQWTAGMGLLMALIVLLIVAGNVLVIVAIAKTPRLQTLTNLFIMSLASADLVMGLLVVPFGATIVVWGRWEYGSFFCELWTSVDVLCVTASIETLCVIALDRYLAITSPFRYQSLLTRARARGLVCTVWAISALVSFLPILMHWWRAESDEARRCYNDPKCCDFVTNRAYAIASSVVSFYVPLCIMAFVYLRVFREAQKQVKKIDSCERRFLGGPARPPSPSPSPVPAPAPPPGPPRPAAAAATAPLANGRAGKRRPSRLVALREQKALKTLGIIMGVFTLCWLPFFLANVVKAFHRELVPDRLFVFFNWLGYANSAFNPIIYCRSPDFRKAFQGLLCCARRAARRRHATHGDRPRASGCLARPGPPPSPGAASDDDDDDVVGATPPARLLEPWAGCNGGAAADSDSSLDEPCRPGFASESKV

[9] = biological target: Endothelin receptor type B (Homo sapiens) (UniProt P24530); experiment: Inhibition of human ETB receptor at 10 uM by radioligand binding assay; in short: as §2
Endothelin receptor type B (Homo sapiens), sequence (P24530 whole entry): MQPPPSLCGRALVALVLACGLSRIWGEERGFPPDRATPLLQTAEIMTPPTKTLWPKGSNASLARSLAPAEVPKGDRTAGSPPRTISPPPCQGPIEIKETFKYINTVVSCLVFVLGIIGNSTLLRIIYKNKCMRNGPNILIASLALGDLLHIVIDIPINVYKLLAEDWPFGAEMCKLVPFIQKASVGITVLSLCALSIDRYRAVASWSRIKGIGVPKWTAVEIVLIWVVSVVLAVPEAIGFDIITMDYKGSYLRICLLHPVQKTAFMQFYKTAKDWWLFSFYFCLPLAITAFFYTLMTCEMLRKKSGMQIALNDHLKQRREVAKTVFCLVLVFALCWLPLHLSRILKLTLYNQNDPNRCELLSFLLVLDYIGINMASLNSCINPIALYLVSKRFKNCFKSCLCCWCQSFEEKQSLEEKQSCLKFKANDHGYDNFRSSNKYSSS

Rattus norvegicus [10] = experiment: Dose normalized AUC in rat at 2 mg/kg, po administered as single dose; format: ADME, organism-based; settings: in vivo; in short: as §3
[11] = biological target: Galanin receptor type 1 (Homo sapiens) (UniProt P47211); experiment: Inhibition of human galanin receptor 1 at 10 uM by radioligand binding assay; in short: as §1
P2X purinoceptor 1 = P2X purinoceptor 1 (Homo sapiens, UniProt P51575); experiment: Inhibition of P2X1R (unknown origin)
In short: (§4)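 Selectivity at other P2X receptor subtypes, read as IC50 in a FLIPR Ca2+ flux assay.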

Rattus norvegicus [12] = organism: Rattus norvegicus; experiment: Inhibition of rat sodium channel site 2 at 10 uM by radioligand binding assay
In short: (§5)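 Single-concentration screen at 10 uM in a commercial 78-receptor panel run by CEREP; results are given as % inhibition.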

[13] = biological target: Adrenergic receptor alpha-2 (Rattus norvegicus) (UniProt P22086+P19328+P22909); experiment: Inhibition of rat alpha2-adrenoceptor at 10 uM; in short: as §1
P2X purinoceptor 7 = biological target: T1, P2X purinoceptor 7 (Homo sapiens, UniProt Q99572); experiment: Antagonist activity at P2X7R in human whole blood assessed as inhibition of LPS-induced IL-1beta production incubated for 30 mins followed by ATP addition for 30 mins by ELISA assay; format: tissue-based
T1 sequence (Q99572 whole entry): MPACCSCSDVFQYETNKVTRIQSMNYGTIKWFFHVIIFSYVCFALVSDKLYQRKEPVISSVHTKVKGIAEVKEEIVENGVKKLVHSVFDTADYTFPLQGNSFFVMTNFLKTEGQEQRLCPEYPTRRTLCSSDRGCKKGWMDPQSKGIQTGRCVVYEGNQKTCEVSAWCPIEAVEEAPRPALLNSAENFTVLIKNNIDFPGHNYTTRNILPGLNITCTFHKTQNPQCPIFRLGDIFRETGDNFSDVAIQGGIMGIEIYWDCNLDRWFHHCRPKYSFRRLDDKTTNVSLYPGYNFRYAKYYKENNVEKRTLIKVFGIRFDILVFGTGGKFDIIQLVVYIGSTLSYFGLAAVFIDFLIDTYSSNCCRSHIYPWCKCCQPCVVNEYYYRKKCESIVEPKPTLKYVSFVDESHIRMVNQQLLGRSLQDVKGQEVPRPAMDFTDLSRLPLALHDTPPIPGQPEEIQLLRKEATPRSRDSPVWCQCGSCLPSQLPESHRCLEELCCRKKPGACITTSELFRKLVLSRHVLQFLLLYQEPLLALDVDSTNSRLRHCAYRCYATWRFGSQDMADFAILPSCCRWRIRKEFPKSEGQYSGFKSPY

[14] = biological target: 5-hydroxytryptamine receptor 2B (Homo sapiens) (UniProt P41595); experiment: Inhibition of human 5-HT2B receptor at 10 uM by radioligand binding assay; in short: as §2
5-hydroxytryptamine receptor 2B (Homo sapiens), sequence (P41595 whole entry): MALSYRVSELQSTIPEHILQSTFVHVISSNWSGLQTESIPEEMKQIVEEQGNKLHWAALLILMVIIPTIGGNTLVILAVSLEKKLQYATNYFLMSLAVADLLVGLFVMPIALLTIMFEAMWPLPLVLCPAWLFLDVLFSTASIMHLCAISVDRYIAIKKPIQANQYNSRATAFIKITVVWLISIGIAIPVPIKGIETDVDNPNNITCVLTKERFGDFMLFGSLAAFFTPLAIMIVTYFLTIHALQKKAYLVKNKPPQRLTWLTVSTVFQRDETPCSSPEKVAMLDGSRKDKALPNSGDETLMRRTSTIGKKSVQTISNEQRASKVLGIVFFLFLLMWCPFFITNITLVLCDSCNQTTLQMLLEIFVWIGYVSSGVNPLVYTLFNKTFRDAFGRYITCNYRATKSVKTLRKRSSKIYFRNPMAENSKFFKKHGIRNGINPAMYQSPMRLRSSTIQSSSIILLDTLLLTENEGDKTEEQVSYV

[15] = biological target: Muscarinic acetylcholine receptor M4 (Homo sapiens) (UniProt P08173); experiment: Inhibition of human muscarinic M4 receptor at 10 uM; in short: as §1
[16] = biological target: Histamine H1 receptor (Homo sapiens) (UniProt P35367); experiment: Inhibition of human histamine H1 receptor at 10 uM; in short: as §1
Histamine H1 receptor (Homo sapiens), sequence (P35367 whole entry): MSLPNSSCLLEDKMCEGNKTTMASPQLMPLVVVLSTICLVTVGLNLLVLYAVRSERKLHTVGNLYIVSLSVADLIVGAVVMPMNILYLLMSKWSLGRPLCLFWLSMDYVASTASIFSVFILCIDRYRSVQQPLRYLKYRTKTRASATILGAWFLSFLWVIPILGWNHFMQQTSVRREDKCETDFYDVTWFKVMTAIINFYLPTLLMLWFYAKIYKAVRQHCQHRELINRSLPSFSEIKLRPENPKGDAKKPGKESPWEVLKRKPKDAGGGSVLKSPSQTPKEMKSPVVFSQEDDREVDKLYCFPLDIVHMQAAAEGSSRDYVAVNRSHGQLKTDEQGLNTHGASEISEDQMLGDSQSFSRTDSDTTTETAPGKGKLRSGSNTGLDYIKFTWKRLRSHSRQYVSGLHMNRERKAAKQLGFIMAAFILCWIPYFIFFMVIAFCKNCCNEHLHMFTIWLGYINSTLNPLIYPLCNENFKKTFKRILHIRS

Plasma [17] = experiment: Metabolic stability in human plasma at 10 uM after 4 hrs by LC/MS/MS analysis; format: ADME, cell-free
[18] = biological target: Tumor necrosis factor receptor superfamily member 1A (Homo sapiens) (UniProt P19438); experiment: Inhibition of human TNFalpha receptor at 10 uM by radioligand binding assay; in short: as §1
Tumor necrosis factor receptor superfamily member 1A (Homo sapiens), sequence (P19438 whole entry): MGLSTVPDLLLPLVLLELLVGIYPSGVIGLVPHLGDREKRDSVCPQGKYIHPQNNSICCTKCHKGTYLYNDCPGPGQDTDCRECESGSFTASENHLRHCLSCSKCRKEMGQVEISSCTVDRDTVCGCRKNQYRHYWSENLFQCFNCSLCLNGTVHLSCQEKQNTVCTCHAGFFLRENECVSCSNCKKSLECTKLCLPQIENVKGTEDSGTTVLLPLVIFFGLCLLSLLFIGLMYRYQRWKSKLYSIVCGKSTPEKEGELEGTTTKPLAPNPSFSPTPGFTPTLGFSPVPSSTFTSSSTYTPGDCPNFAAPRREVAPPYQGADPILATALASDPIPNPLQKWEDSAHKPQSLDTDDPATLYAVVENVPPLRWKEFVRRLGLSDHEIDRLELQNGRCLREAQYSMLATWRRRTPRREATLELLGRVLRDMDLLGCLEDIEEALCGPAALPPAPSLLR

[19] = biological target: 5-hydroxytryptamine receptor 7 (Homo sapiens) (UniProt P34969); experiment: Inhibition of human 5-HT7 receptor at 10 uM by radioligand binding assay; in short: as §2
[20] = biological target: Translocator protein (Rattus norvegicus) (UniProt P16257); experiment: Inhibition of rat peripheral type benzodiazepine receptor at 10 uM by radioligand binding assay; in short: as §5
Translocator protein (Rattus norvegicus), sequence (P16257 whole entry, looked up): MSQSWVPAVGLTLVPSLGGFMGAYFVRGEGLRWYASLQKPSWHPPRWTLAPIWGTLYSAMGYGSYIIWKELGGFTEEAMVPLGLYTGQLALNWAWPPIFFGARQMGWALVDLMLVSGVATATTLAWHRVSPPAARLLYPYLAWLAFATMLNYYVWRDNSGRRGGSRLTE

[21] = biological target: 5-hydroxytryptamine receptor 2A (Homo sapiens) (UniProt P28223); experiment: Inhibition of human 5-HT2A receptor at 10 uM; in short: as §2
5-hydroxytryptamine receptor 2A (Homo sapiens), sequence (P28223 whole entry): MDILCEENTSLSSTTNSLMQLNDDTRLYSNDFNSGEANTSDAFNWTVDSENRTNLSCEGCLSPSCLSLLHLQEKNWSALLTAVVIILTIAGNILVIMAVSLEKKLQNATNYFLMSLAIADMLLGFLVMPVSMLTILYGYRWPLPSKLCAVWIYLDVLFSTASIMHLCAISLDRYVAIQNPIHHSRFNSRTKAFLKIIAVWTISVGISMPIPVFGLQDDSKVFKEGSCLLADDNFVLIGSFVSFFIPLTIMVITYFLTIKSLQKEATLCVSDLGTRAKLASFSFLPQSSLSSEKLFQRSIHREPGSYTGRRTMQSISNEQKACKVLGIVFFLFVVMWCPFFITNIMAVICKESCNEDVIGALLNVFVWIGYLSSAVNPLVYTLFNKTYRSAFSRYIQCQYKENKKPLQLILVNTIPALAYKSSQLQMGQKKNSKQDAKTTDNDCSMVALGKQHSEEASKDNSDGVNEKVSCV

Rattus norvegicus [22] = organism: Rattus norvegicus; experiment: Inhibition of rat P2X purinoceptor at 10 uM by radioligand binding assay; in short: as §1
[23] = Metabolic stability in human blood; format: ADME; settings: read-out: Stability (converted)
Rattus norvegicus [24] = organism: Rattus norvegicus; experiment: Inhibition of rat P2Y purinoceptor at 10 uM by radioligand binding assay; in short: as §1
[25] = biological target: 5-hydroxytryptamine receptor 6 (Homo sapiens) (UniProt P50406); experiment: Inhibition of human 5-HT6 receptor at 10 uM by radioligand binding assay; in short: as §2
[26] = biological target: Muscarinic acetylcholine receptor M1 (Homo sapiens) (UniProt P11229); experiment: Inhibition of human muscarinic M1 receptor at 10 uM; in short: as §1
Plasma [27] = experiment: Metabolic stability in rat plasma at 10 uM after 4 hrs by LC/MS/MS analysis; format: ADME, cell-free
P2X purinoceptor 3 = P2X purinoceptor 3 (Homo sapiens, UniProt P56373); experiment: Inhibition of P2X3R (unknown origin); in short: as §4
[28] = biological target: C-C chemokine receptor type 1 (Homo sapiens) (UniProt P32246); experiment: Inhibition of human CCR1 at 10 uM by radioligand binding assay; in short: as §2
C-C chemokine receptor type 1 (Homo sapiens), sequence (P32246 whole entry): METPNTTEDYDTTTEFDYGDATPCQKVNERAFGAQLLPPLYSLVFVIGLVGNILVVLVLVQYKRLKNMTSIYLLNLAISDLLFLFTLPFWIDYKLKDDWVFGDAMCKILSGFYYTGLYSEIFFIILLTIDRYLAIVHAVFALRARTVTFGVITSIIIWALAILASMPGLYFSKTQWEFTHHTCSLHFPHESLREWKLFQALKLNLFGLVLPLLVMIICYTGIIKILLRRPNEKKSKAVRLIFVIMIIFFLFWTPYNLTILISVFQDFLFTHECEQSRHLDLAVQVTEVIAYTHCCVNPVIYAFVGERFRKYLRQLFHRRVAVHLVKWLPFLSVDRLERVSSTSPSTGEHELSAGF

[29] = biological target: Galanin receptor type 2 (Homo sapiens) (UniProt O43603); experiment: Inhibition of human galanin receptor 2 at 10 uM by radioligand binding assay; in short: as §1
[30] = biological target: Sodium-dependent noradrenaline transporter (Homo sapiens) (UniProt P23975); experiment: Inhibition of human norepinephrine transporter at 10 uM; in short: as §1
Sodium-dependent noradrenaline transporter (Homo sapiens), sequence (P23975 whole entry): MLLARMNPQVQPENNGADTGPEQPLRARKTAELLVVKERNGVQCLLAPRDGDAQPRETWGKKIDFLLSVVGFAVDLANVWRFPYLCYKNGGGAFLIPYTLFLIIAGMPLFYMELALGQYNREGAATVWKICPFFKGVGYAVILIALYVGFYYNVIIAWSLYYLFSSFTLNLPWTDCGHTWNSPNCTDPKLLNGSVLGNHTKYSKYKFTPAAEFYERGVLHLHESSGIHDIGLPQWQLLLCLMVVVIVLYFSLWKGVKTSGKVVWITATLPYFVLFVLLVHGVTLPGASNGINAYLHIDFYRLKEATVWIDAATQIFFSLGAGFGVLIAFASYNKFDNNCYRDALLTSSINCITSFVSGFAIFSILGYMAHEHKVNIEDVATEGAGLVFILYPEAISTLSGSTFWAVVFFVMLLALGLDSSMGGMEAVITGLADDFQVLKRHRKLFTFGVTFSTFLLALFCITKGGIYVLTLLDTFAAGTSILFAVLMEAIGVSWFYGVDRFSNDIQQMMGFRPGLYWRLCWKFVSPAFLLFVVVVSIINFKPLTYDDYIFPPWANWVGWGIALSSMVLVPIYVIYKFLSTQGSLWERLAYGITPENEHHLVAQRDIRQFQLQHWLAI

- inhibition [1]: < 30%
- inhibition [2]: < 30%
- inhibition [3]: < 30%
- inhibition [4]: < 30%
- inhibition [5]: < 30%
- inhibition [6]: < 30%
- half-life [7]: 4 h
- inhibition [8]: < 30%
- inhibition [9]: < 30%
- AUC/dose (Rattus norvegicus [10]): 1550 ng·h/mL/mg/kg
- inhibition [11]: < 30%
- IC50 (P2X purinoceptor 1): > 10 µM
- inhibition (Rattus norvegicus [12]): < 30%
- inhibition [13]: < 30%
- IC50 (P2X purinoceptor 7): 0.06 µM
- inhibition [14]: < 30%
- inhibition [15]: < 30%
- inhibition [16]: < 30%
- Stability (Plasma [17]): Stable
- inhibition [19]: < 30%
- inhibition [20]: < 30%
- inhibition [21]: < 30%
- inhibition (Rattus norvegicus [22]): < 30%
- half-life [23]: 3 h
- inhibition (Rattus norvegicus [24]): < 30%
- inhibition [25]: < 30%
- inhibition [26]: < 30%
- Stability (Plasma [27]): Stable
- IC50 (P2X purinoceptor 3): > 10 µM
- inhibition [28]: < 30%
- inhibition [29]: < 30%
- inhibition [30]: < 30%
Compound: Cc1cc(Cl)c(OCCO)cc1NC(=O)C1=CNC(=O)C[C@H]1c1ccc(F)cc1
- inhibition [18]: < 30%
